In ChEMBL document CHEMBL3867423, “New imidazolidineiminothione derivatives: Synthesis, spectral characterization and evaluation of antitumor, antiviral, antibacterial and antifungal activities” (Eur J Med Chem, 2016):
≈ marks a conversion by molar mass, not a printed value.

Assays:
Candida albicans [1] = assay: Antifungal activity against Candida albicans IMRU 3669 at 5 mg after 24 hrs by agar well diffusion assay; type: functional; details: IMRU 3669, 24 h, read-out: DIZ
Method in brief: (§1)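 Agar well diffusion. 100 µL inoculum (1×10⁸ CFU/mL bacteria, 1×10⁶ CFU/mL yeast) spread on nutrient agar (bacteria) or Sabouraud dextrose agar (fungi). 10 mm wells loaded with 100 µL of 5 mg/mL compound in DMSO. DMSO as negative control. Erythromycin (bacteria) or […] (fungi) at 5 mg/ml as standards. Plates incubated 24 h at 37 °C. Inhibition zone diameter (mm) measured, mean of triplicate.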

Aspergillus niger = assay: Antifungal activity against Aspergillus niger at 5 mg after 24 hrs by agar well diffusion assay; type: functional; details: read-out: DIZ; method in brief: as §1
[2] = Antifungal activity against Penicillium chrysogenum at 5 mg after 24 hrs by agar well diffusion assay; type: functional; method in brief: as §1
Hepatovirus A = assay: Antiviral activity against Hepatitis A virus infected in African green monkey Vero cells by plaque formation assay; type: functional; set-up: concentration or dose not given beside the values
[3] = Cytotoxicity against human HepG2 cells assessed as decrease in cell viability after 48 hrs by SRB assay; type: functional, cell-based
Method in brief: (§2)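 SRB assay. Cells seeded at 10⁴ per well and allowed to attach for 24 h. Exposed to 0, 5, 12.5, 25 and 50 µg/mL, triplicate wells per dose, for 48 h at 37 °C in 5% CO₂. Cells fixed and SRB-stained; excess dye removed with acetic acid, bound dye recovered in Tris-EDTA and read on an ELISA reader. IC50 read from the surviving-fraction curve.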

[4] = Cytotoxicity against human MCF7 cells assessed as decrease in cell viability after 48 hrs by SRB assay; type: functional, cell-based; set-up: unit not given here; method in brief: as §2
[5] = Cytotoxicity against human HCT116 cells assessed as decrease in cell viability after 48 hrs by SRB assay; type: functional, cell-based; details: hct-116; method in brief: as §2
[6] = Cytotoxicity against human PC3 cells assessed as decrease in cell viability after 48 hrs by SRB assay; type: functional, cell-based; details: pc-3; method in brief: as §2
Human alphaherpesvirus 1 = assay: Antiviral activity against HSV1 infected in African green monkey Vero cells by plaque formation assay; type: functional; set-up: concentration or dose not given beside the values
Coxsackievirus B4 = assay: Antiviral activity against human Coxsackie virus B4 infected in African green monkey Vero cells by plaque formation assay; type: functional; set-up: concentration or dose not given beside the values
Micrococcus luteus [7] = assay: Antibacterial activity against Micrococcus luteus ATCC 10240 at 5 mg after 24 hrs by agar well diffusion assay; type: functional; details: ATCC 10240, 24 h, read-out: DIZ; method in brief: as §1
Bacillus subtilis = assay: Antibacterial activity against Bacillus subtilis NCTC 10400 at 5 mg after 24 hrs by agar well diffusion assay; type: functional; details: NCTC 10400, 24 h, read-out: DIZ; method in brief: as §1
Bacillus pumilus [8] = assay: Antibacterial activity against Bacillus pumilus at 5 mg after 24 hrs by agar well diffusion assay; type: functional; details: read-out: DIZ; method in brief: as §1
Pseudomonas aeruginosa [9] = assay: Antibacterial activity against Pseudomonas aeruginosa ATCC 25619 at 5 mg after 24 hrs by agar well diffusion assay; type: functional; details: ATCC 25619, 24 h, read-out: DIZ; method in brief: as §1
Escherichia coli = assay: Antibacterial activity against Escherichia coli ATCC 10536 at 5 mg after 24 hrs by agar well diffusion assay; type: functional; details: ATCC 10536, 24 h, read-out: DIZ; method in brief: as §1
Micrococcus luteus [10] = assay: Antibacterial activity against Sarcina lutea at 5 mg after 24 hrs by agar well diffusion assay; type: functional; details: read-out: DIZ; method in brief: as §1
Pseudomonas aeruginosa [11] = assay: Antibacterial activity against Pseudomonas aeruginosa ATCC 25619 after 24 hrs by two-fold serial dilution method; type: functional; details: ATCC 25619, 24 h
Method in brief: (§3)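 Two-fold serial dilutions of DMSO stock in adjusted Mueller-Hinton broth, final 100 to 0.78 µg/ml. Bacteria pre-grown in nutrient broth, fungi in malt extract broth (48 h). Each 5 ml tube given 0.1 ml inoculum (1×10⁸ CFU/ml bacteria, 1×10⁶ CFU/ml fungi), incubated 37 °C 24 h. MIC taken as lowest concentration with no growth; triplicate, averaged.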

Micrococcus luteus [12] = assay: Antibacterial activity against Sarcina lutea after 24 hrs by two-fold serial dilution method; type: functional; method in brief: as §3
Bacillus pumilus [13] = assay: Antibacterial activity against Bacillus pumilus after 24 hrs by two-fold serial dilution method; type: functional; method in brief: as §3
Micrococcus luteus [14] = assay: Antibacterial activity against Micrococcus luteus ATCC 10240 after 24 hrs by two-fold serial dilution method; type: functional; details: ATCC 10240, 24 h; method in brief: as §3
Candida albicans [15] = assay: Antifungal activity against Candida albicans IMRU 3669 after 24 hrs by two-fold serial dilution method; type: functional; details: IMRU 3669, 24 h; method in brief: as §3

Row | SMILES | zone of inhibition at 5000 µg/disc (Candida albicans [1]) [mm] | zone of inhibition at 5000 µg/disc (Aspergillus niger) [mm] | inhibition zone (IZ) [2] [mm] | Activity (Hepatovirus A) [%] | IC50 [3] [µg] | IC50 [4] | IC50 [5] [µg] | IC50 [6] [µg] | Activity (Human alphaherpesvirus 1) [%] | Activity (Coxsackievirus B4) [%] | zone of inhibition at 5000 µg/disc (Micrococcus luteus [7]) [mm] | zone of inhibition at 5000 µg/disc (Bacillus subtilis) [mm] | zone of inhibition at 5000 µg/disc (Bacillus pumilus [8]) [mm] | zone of inhibition at 5000 µg/disc (Pseudomonas aeruginosa [9]) [mm] | zone of inhibition at 5000 µg/disc (Escherichia coli) [mm] | zone of inhibition at 5000 µg/disc (Micrococcus luteus [10]) [mm] | also measured
1 | Cc1ncc([N+](=O)[O-])n1CCO [METRONIDAZOLE] | 27 | 33 | 25 | – | – | – | – | – | – | – | – | – | – | – | – | – | –
2 | N=C1C(=S)N(c2cc(Cl)cc(Cl)c2)C(=O)N1c1cc(Cl)c(Cl)cc1Cl | 21 | 15 | 20 | 80.3 | 0.017 | 0.015 | 0.015 | 0.017 | 96.7 | 20.6 | 16 | 27 | 21 | 18 | 27 | 21 | –
3 | Cc1ccc(N2C(=N)C(=S)N(c3cc(Cl)cc(Cl)c3)C2=O)cc1 | 21 | 18 | 19 | 66 | 0.014 | 0.009 | 0.053 | 0.035 | 71.6 | 43.6 | 17 | 16 | 20 | 16 | 16 | 28 | –
4 | N=C1C(=S)N(c2cc(Cl)cc(Cl)c2)C(=O)N1c1ccc(Cl)c(C(F)(F)F)c1 | 22 | 12 | 20 | 0 | 0.028 | 0.024 | 0.044 | 0.039 | 9.6 | 0 | 21 | 20 | 21 | 21 | 18 | 23 | –
5 | COc1ccc(OC)c(N2C(=O)N(c3ccc(C)cc3)C(=N)C2=S)c1 | 17 | 16 | 17 | 30.7 | 0.037 | 0.015 | 0.014 | 0.048 | 50.2 | 0 | 17 | 16 | 20 | 14 | 16 | 26 | –
6 | COc1ccc(OC)c(N2C(=O)N(c3ccc4c(c3)Cc3ccccc3-4)C(=N)C2=S)c1 | 14 | 14 | 18 | 29.9 | 0.048 | 0.052 | 0.047 | 0.056 | 32.4 | 0 | 16 | 12 | 17 | 0 | 18 | 24 | –
7 | N=C1C(=S)N(c2cc(Cl)cc(Cl)c2)C(=O)N1c1cccc(Cl)c1 | 24 | 16 | 21 | 100 | 0.025 | 0.011 | 0.041 | 0.031 | 36.4 | 41.6 | 16 | 30 | 15 | 0 | 30 | 24 | –
8 | Cc1ccc(F)cc1N1C(=N)C(=S)N(c2cc(Cl)cc(Cl)c2)C1=O | 18 | 22 | 21 | 20.6 | 0.05 | 0.011 | 0.034 | 0.064 | 45.3 | 31.1 | 20 | 20 | 21 | 22 | 18 | 24 | MIC (Pseudomonas aeruginosa [11]): 3.12 µg/mL (≈ 8.16 µM); MIC (Micrococcus luteus [12]): 3.12 µg/mL (≈ 8.16 µM); MIC (Bacillus pumilus [13]): 6.25 µg/mL (≈ 16.4 µM); MIC (Micrococcus luteus [14]): 6.25 µg/mL (≈ 16.4 µM); MIC (Candida albicans [15]): 6.25 µg/mL (≈ 16.4 µM)
9 | Cc1ccc(F)cc1N1C(=N)C(=S)N(c2ccc(Br)cc2)C1=O | 22 | 20 | 21 | 36.2 | – | – | – | – | 43.1 | 0 | 22 | 22 | 21 | 21 | 20 | 23 | –
10 | CC[C@H]1OC(=O)[C@H](C)[C@@H](O[C@H]2C[C@@](C)(OC)[C@@H](O)[C@H](C)O2)[C@H](C)[C@@H](O[C@@H]2O[C@H](C)C[C@H](N(C)C)[C@H]2O)[C@](C)(O)C[C@@H](C)C(=O)[C@H](C)[C@@H](O)[C@]1(C)O [ERYTHROMYCIN] | – | – | – | – | – | – | – | – | – | – | 32 | 40 | 32 | 30 | 37 | 44 | –
11 | N=C1C(=S)N(c2ccccc2)C(=O)N1c1c(Cl)cccc1Cl | 23 | 17 | 16 | 0 | – | – | – | – | 33.3 | 0 | 14 | 18 | 18 | 15 | 18 | 26 | –
12 | N=C1C(=S)N(c2cc(Cl)cc(Cl)c2)C(=O)N1c1c(Cl)cccc1Cl | 23 | 15 | 18 | 70.2 | 0.039 | 0.02 | 0.039 | 0.064 | 33.6 | 0 | 16 | 19 | 17 | 17 | 19 | 27 | –
13 | COc1ccc(N2C(=O)N(c3cccc(Cl)c3)C(=N)C2=S)c(OC)c1 | 27 | 18 | 20 | 36.2 | 0.012 | 0.02 | 0.023 | 0.031 | 47.4 | 2.3 | 14 | 20 | 17 | 16 | 20 | 28 | –
14 | COc1cccc2c1C(=O)c1c(O)c3c(c(O)c1C2=O)C[C@@](O)(C(=O)CO)C[C@@H]3O[C@H]1C[C@H](N)[C@H](O)[C@H](C)O1 [DOXORUBICIN] | – | – | – | – | 0.007 | – | 0.007 | 0.008 | – | – | – | – | – | – | – | – | –
